The source of these data is ChEMBL document CHEMBL1144402, “Effect of a 6-cyano substituent in 14-oxygenated N-methylmorphinans on opioid receptor binding and antinociceptive potency” (J Med Chem, 2005).

For experiment [1], the target named is Kappa-type opioid receptor (Rattus norvegicus, UniProt P34975). In words: Displacement of[3H]U69,593 from kappa opioid receptor of rat brain membranes. The gist of the method:
(§1)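 Competitive binding on rat brain membrane preparations with the tritiated radioligand named for each receptor (μ, [3H]DAMGO; δ, [3H][Ile5,6]deltorphin II; κ, [3H]U69,593). Affinity is reported as inhibition constant (Ki).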

For experiment [2], the target named is Mu-type opioid receptor (Rattus norvegicus, UniProt P33535). In words: Displacement of [3H][DAMGO] from mu opioid receptor of rat brain membranes. The experiment is classed as cell membranes, Membrane. Summed up: as §1
Sequence of Mu-type opioid receptor (P33535 whole entry): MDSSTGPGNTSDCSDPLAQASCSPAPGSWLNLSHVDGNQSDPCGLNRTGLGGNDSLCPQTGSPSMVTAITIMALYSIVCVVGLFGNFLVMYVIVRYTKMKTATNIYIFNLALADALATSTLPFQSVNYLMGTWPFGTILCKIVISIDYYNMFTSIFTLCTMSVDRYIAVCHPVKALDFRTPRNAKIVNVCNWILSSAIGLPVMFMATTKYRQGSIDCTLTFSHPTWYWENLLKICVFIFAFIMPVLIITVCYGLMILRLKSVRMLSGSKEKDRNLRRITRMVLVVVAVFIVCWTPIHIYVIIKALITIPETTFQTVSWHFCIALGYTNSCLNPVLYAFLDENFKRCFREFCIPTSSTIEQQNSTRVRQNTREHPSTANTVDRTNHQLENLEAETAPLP
For experiment [3], the system named is Mus musculus. Briefly: In vivo analgesic effect of the compound (sc) assessed as antinociceptive potency by hot plate test in mice. The class given is functional. The gist of the method:
(§2)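 Male ICR mice of 20–30 g, each animal tested only once. Drug given subcutaneously at a minimum of three doses, 6–10 mice per dose. Hot-plate, tail-flick and p-phenylquinone writhing tests were run as modified procedures. Potency is given as the 50% effective dose with 95% confidence limits.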

Experiment [4] concerns the target Delta-type opioid receptor (Rattus norvegicus, UniProt P33533). Briefly: Displacement of [3H]Ile5,6]-deltorphin II from delta opioid receptor of rat brain membranes. The class given is cell membranes, Membrane. The gist of the method:
as §1

In experiment [5] the test system is Mus musculus. In words: In vivo analgesic effect of the compound (sc) assessed as antinociceptive potency by p-phenylquinone writhing test in mice. The class given is functional. The gist of the method:
as §2

In experiment [6] the test system is Mus musculus. Briefly: In vivo analgesic effect of the compound (sc) assessed as antinociceptive potency by tail flick test in mice. The experiment is classed as functional. The gist of the method:
as §2

The subject of experiment [7] is Mus musculus. In words: In vivo analgesic effect (sc) assessed as antinociceptive potency by tail flick test in mice. The class given is functional. The gist of the method: as §2
For experiment [8], the system named is Mus musculus. Briefly: In vivo analgesic effect (sc) assessed as antinociceptive potency by p-phenylquinone writhing test in mice. The class given is functional. The gist of the method:
as §2

The subject of experiment [9] is Mus musculus. Briefly: In vivo analgesic effect (sc) assessed as antinociceptive potency by hot plate test in mice. The class given is functional. Summed up:
as §2

Molecules are shown by their SMILES.

Sequence of Delta-type opioid receptor (P33533 whole entry): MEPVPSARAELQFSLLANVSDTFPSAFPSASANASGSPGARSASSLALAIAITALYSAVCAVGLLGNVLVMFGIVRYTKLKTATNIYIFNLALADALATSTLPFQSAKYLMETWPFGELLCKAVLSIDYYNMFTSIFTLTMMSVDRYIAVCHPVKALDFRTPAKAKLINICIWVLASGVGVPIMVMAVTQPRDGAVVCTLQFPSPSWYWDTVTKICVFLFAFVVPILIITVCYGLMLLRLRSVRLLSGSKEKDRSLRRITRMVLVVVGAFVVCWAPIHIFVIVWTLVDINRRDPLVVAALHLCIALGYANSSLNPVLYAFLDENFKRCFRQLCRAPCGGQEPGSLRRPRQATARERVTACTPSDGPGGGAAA
Sequence of Kappa-type opioid receptor (P34975 whole entry): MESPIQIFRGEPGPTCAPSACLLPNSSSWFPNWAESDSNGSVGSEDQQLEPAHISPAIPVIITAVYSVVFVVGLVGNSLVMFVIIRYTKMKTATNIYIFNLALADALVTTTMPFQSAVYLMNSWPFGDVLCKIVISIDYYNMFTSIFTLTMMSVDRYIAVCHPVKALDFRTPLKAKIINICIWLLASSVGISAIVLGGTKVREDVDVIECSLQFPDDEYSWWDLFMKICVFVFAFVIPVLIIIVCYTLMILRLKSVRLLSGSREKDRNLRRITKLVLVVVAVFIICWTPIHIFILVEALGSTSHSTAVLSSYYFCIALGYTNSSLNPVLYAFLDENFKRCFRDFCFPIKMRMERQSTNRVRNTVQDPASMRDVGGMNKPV

Take `COc1ccc2c(c1O)[C@]13CCN(C)[C@H](C2)[C@]1(OC)CCC(=O)C3`: the inhibition constant (Ki) in experiment [1] came out at 592 nM; in [2], 4.65 nM; in experiment [4], 180 nM. Besides, in [3], the ED50 amounted to 0.29 mg/kg.

Consider `COc1ccc2c(c1OC)[C@]13CCN(C)[C@H](C2)[C@]1(O)CCC(=O)C3`, for which the Ki in experiment [1] worked out at 693 nM; in [2], 3.88 nM; in [4], 91.6 nM. In addition, the ED50 in experiment [3] worked out at 0.14 mg/kg.

With `COc1ccc2c(c1O)[C@@]13C=C(C#N)CC[C@@]1(OC)[C@@H](C2)N(C)CC3`, the Ki in experiment [1] stood at 378 nM; in experiment [2], 5.38 nM; in [4] it was 197 nM. Further, the ED50 in experiment [5] worked out at 0.11 mg/kg; in [3], 0.25 mg/kg; in experiment [6], 0.21 mg/kg.

As for `COc1ccc2c(c1O)[C@]13CCN(C)[C@H](C2)[C@]1(O)CCC(=O)C3`, the Ki in [1] stood at 763 nM; in experiment [2] it was 32.6 nM; in [4], 881 nM. In [3], the ED50 came to 2.6 mg/kg.

With `COc1ccc2c(c1O)[C@@]13C=C(C#N)CC[C@@]1(O)[C@@H](C2)N(C)CC3`, the results for the Ki in experiment [1] and in experiment [4] were 1650 nM and 498 nM, respectively. In addition, the ED50 stood at 0.18 mg/kg in experiment [5], 0.5 mg/kg in [3] and 1.88 mg/kg in [6].

Take `COc1ccc2c(c1OC)[C@@]13C=C(C#N)CC[C@@]1(O)[C@@H](C2)N(C)CC3`: the Ki stood at 364 nM in experiment [1], 2.44 nM in experiment [2] and 107 nM in experiment [4]. Further, the ED50 came out at 0.026 mg/kg in experiment [5], 0.15 mg/kg in experiment [3] and 0.018 mg/kg in experiment [6].

`COc1ccc2c3c1O[C@H]1C(=O)CC[C@@]4(O)[C@@H](C2)N(C)CC[C@]314` [OXYCODONE]: the ED50 worked out at 0.94 mg/kg in [7], 0.38 mg/kg in [8] and 1.37 mg/kg in experiment [9].
